# Screening results from PubChem BioAssay.
# Hsp70 act: Hsp70 transcriptional activators, primary screen, cell-based, HeLa, Hsp70 promoter luciferase, luminescence, 10 µM; HeLa Hsp70 promoter luciferase reporter; scaled: vehicle 0, proteasome-inhibitor control 100%; activation, % at 10 µM; actives 0.04% (n = 200,000); AID 1203, 2008;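 active means activation above the mean across all tested compounds plus 3 SD, cutoff set per campaign, cut at about 5.5% in these data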;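 further: 100% = MG132 at 30 µM as the positive control and 0% = DMSO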
# STAT3 activator: IL-6 driven STAT3 reporter potentiators, primary screen, U3A cells, luciferase, luminescence, MLSCN library | IL-6 STAT3-luciferase reporter; 100% = signal with IL-6 EC80 alone | activation (% of control), % at 5.6 µM | actives 0.91% (n = 190,000);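 active means activation above the screen-wide mean of compound activation plus 3 SD, cut at about 130% in these data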;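 further: 0% = background luminescence of wells with medium and substrate only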
#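 System – human U3A cells carrying STAT3-luciferase construct · Probe or stimulus – Interleukin-6, 33 ng/mL · Schedule – compound 1 h, then IL-6 6 h at 37 °C · Signal – luminescence from STAT3-driven luciferase reporter · Evaluation – percent of IL-6-only median luminescence · Benchmarks – IL-6-only high control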
# AHR activator: AHR activators, primary screen, cell-based, luminescence, luciferase reporter, human; AHR-responsive luciferase reporter cells; Aryl hydrocarbon receptor (Homo sapiens), P35869; actives 2.5% (n = 320,000); activation, % at 5 µM; in the data active means activation above about 47%;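 further: 0% = vehicle wells and 100% = reference agonist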
# PolyA inhibitor: polyadenylation inhibitors in yeast reporter cells, primary screen, luminescence, S. cerevisiae; S. cerevisiae SKY197-pL101 polyadenylation reporter, beta-gal luminescence; efflux-impaired pdr1/pdr3 knockout yeast; score 100 = 6 SD above DMSO; activity score, % at 12 µM; actives 0.02% (n = 300,000); AID 1875, 2009;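 active means lowest replicate activity score at least 50, where 100 means six control SD above control mean; inconclusive means lowest score under 50 but half or more replicates reach 50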;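 further: yeast exposed to compound for 9 h at 30 °C; higher score means more reporter readthrough which indicates perturbed polyadenylation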
# HSF1 inh: HSF1 inhibitors in luciferase reporter cells, primary screen, cell-based, NIH3T3, luminescence; NIH3T3-HGL HSE-luciferase, MG132-induced, luminescence 8 h; hits give low values; activity change, negative = inhibition, % at 7.5 µM (by protocol); actives 0.77% (n = 300,000); AID 2098, 2009;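 active means more than half of replicate wells show activity change below -50%, luminescence cut by over half; inconclusive means some wells, but at most half, below -50%; inactive means no replicate well below -50%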;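 further: luciferase reports HSF-1 transcriptional activity via heat shock element; 0% = median of DMSO wells and -100% = zero luminescence signal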
# PERK inh: block of dimerizer-induced PERK translation repression, primary screen, PERK inhibitor project, CHO PERK-DD cells, SEAP luminescence, HTS; Eukaryotic translation initiation factor 2-alpha kinase 3 (Homo sapiens), Q9NZJ5; CHO PERK-DD fusion, SEAP luminescence translation reporter; inhibition, % at 5.6 µM; actives 0.17% (n = 220,000);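 active means inhibition above the mean inhibition of all tested compounds plus 3 SD, set separately per screening campaign, cut at about 2.9% in these data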;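 further: PERK kinase domain activated by AP20187 dimerizer at 100 nM; 0% = DMSO with dimerizer and 100% = rapamycin at 8.4 µM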
# The depositor's hits bear a star; ? = inconclusive; nt = no result given. In the library only some 3.6% were active in any assay of this set; here they are far more common.
SMILES,Hsp70 act,STAT3 activator,AHR activator,PolyA inhibitor,HSF1 inh,PERK inh
Cc1cccc(NC(=S)NNC(=O)c2ccco2)c1,0,98,0,4,0,3.1*
Cc1c(N(C)S(=O)(=O)c2cccc(C(=O)NC(C)C)c2)c(=O)n(-c2ccccc2)n1C,nt,nt,3,2,23,nt
Cc1ccc(NC(=O)c2c(F)cccc2Cl)cc1S(=O)(=O)N1CCOCC1,nt,nt,-1,nt,nt,nt
COc1ccc(NC(=O)N(CCO)Cc2cc3c(C)cc(C)cc3[nH]c2=O)cc1,0,82,12,-4,-2,-2
N#Cc1cccnc1Nc1cccc(Cl)c1,0,99,77*,-5,5,1
Cc1cccc(-c2nc(Nc3cccc(O)c3)c3ccccc3n2)c1,nt,nt,68*,-10,2,nt
O=C(NNC(=O)c1cccc2ccccc12)c1ccccc1O,nt,nt,22,-13,-5,nt
COc1cccc(-c2noc(-c3ccoc3C)n2)c1,0,84,69*,3,-5,3.1*
CSc1cnc2c(=O)n(C)c(=O)[nH]c2n1,0,100,1,-6,-4,0
Cc1cc(C)cc(NC(=O)C2C3C=CC4(O3)C2C(=O)N(CCCN(C)C)C4C(=O)NC2CCCC(C)C2C)c1 (configuration not stated),nt,nt,0,6,-5,nt
N#CC1(NC(=O)Cn2ncc(Cl)c(Cl)c2=O)CCCCC1,nt,nt,3,-15,17,nt
CC(=O)c1c(CC(=O)O)[nH]n(-c2nc3ccccc3s2)c1=O,0,112,8,2,1,0
OCCCNc1nc(-c2ccccc2)nc2c1oc1ccccc12,nt,nt,50*,-21,-2,-2
NC(=O)c1cc([N+](=O)[O-])ccc1NCCc1ccccc1,nt,nt,nt,-11,2,nt
COc1ccccc1OCCn1cc(/C=N/n2cnnc2)c2ccccc21,0,104,49*,-4,3,-1
Cc1nc(NCc2ccco2)c2c(C)c(C)sc2n1,0,139*,-10,-16,-47,-1
Cc1cccc(/C=N\NC(=O)c2sccc2-n2cccc2)c1,0,86,64*,-4,2,1
O=C(c1ccccc1[N+](=O)[O-])n1cnc2ccccc21,4,91,41,-6,-19,0
COCC(C)n1c(SCC(=O)c2cc(C)n(C)c2C)nc2ccccc2c1=O (configuration not stated),0,99,4,17,-1,0
COc1cc(N/N=C/c2ccc(N(C)C)cc2)ncn1,0,50,79*,-13,-10,1
CC(=O)C1=C(O)C(=O)N(c2ccc(Br)cc2)C1c1ccc(Br)cc1 (configuration not stated),nt,nt,49*,18,7,nt
CCOC(=O)N1CCN(C(=O)CSc2nc3c([nH]c4ccccc43)c(=O)n2C)CC1,0,108,51*,-5,0,0
CN(C)S(=O)(=O)c1cccc(NC(=O)c2cncc(Br)c2)c1,0,106,17,-6,0,0
CCC(=O)N(CCC(c1ccc(C)cc1)c1ccco1)Cc1ccco1 (configuration not stated),nt,nt,-1,-6,4,1
COc1cccc(C(=O)/C=C2\NCCc3cc(OC)c(OC)cc32)c1,nt,nt,53*,-13,-4,nt
SMILES,Hsp70 act,STAT3 activator,AHR activator,PolyA inhibitor,HSF1 inh,PERK inh
Cc1cccc(NC(=O)c2cccc(C(=O)Nc3cccc(C)n3)c2)n1,nt,nt,50*,10,1,nt
CCn1c(C)nnc1SCC(=O)NC1CCCC1,nt,nt,0,7,-1,nt
COc1cc2ccccc2cc1C(=O)Nc1ccc(Br)cn1,nt,nt,nt,-1,7,nt
COc1ccc(Nc2nccc3c2nnn3C)cc1,0,80,62*,14,11,0
Cc1ccc(NC2(C(F)(F)F)N=C(c3ccccc3)NC2=O)nc1 (configuration not stated),0,100,2,?,1,1
CCc1ccccc1N(C(=O)c1snc(C(N)=O)c1N)C(C(=O)NCC1CCCO1)c1ccc(C)o1 (configuration not stated),nt,nt,79*,-8,-3,nt
